Source: PubChem BioAssay (Broad Institute)
INS-1E GSIS act – GLuc luminescence reporter in INS-1E cells, primary screen for activators of glucose-dependent secretion of insulin. INS-1E GLuc reporter insulin secretion, 2-3 h. AID 743287. activation, % at 16.6 µM. hit rate 0.61% among 370,000;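 active means lowest replicate activation of at least 40%, so every replicate reaches that level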;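 further: 0% = median of neutral control wells and 100% = median of IBMX positive control wells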
E-sel inducer – E-selectin induction on HUVECs | hit rate 0.37% among 260,000 | HUVEC E-selectin immunofluorescence imaging; normalized: neutral wells 0, TNF-alpha wells 100 | activation, % at 7.58 µM | P16581;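 active means mean E-selectin-positive cell signal at least 10% of the positive control, reached in at least 60% of replicates, without over 20% cell loss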
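System: HUVEC, human umbilical vein endothelial cells; quantity: 3,000 cells/well; buffer or medium: EGM-2 medium, gelatin-coated wells; dosing: single-point compound dose; detection: immunofluorescence imaging; evaluation: % PE-positive cells; benchmarks: TNF-alpha, DMSO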
RAD52 inh – blocks human RAD52 DNA annealing; P43351; recombinant RAD52 DNA annealing, FRET fluorescence; inhibition, % at 18.7 µM; hit rate 0.46% among 360,000; AID 651710;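 active means every replicate showing at least 50% inhibition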
Ecoli rRNA inh – inhibitors of bacterial rRNA selective over humanized ribosomes; E. coli WT GFP vs humanized-ribosome RFP mutants, fluorescence, 24 h; active compounds read low; DMSO median 0, no signal -100; GFP signal change (wild-type ribosome), % (no concentration beside the values); hit rate 1.6% among 350,000; AID 720706;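 active means significant combined selectivity score with lowered wild-type GFP, culture density cut under 30%, mutant RFP and density less affected; inactive means any of these conditions unmet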
AF4-AF9 inh – inhibitors of human MLL-AF4/AF9 interaction; P42568; AlphaScreen, biotin-AF4 peptide binding to FLAG-AF9; inhibition, % at 10 µM; hit rate 0.47% among 350,000; AID 651704;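 active means every replicate reaching a set inhibition limit, whatever the replicate mean, cut at about 25% in these data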;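 further: 0% = plate neutral control median and 100% = total signal loss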
RAD54 branch – inhibitors of human RAD54 branch migration | Q92698 | RAD54 Holliday junction branch migration, FAM/BHQ fluorescence | inhibition, % at 10.4 µM | hit rate 0.14% among 360,000 | AID 602329;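 active means mean normalized replicate activity at least 40 and at least half of replicates scoring 40 or more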;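 further: 0% = median of neutral control wells and 100% = median of positive control wells; inhibitors cause a drop in the FAM fluorescence signal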
Target sequence (Q92698 whole entry, looked up): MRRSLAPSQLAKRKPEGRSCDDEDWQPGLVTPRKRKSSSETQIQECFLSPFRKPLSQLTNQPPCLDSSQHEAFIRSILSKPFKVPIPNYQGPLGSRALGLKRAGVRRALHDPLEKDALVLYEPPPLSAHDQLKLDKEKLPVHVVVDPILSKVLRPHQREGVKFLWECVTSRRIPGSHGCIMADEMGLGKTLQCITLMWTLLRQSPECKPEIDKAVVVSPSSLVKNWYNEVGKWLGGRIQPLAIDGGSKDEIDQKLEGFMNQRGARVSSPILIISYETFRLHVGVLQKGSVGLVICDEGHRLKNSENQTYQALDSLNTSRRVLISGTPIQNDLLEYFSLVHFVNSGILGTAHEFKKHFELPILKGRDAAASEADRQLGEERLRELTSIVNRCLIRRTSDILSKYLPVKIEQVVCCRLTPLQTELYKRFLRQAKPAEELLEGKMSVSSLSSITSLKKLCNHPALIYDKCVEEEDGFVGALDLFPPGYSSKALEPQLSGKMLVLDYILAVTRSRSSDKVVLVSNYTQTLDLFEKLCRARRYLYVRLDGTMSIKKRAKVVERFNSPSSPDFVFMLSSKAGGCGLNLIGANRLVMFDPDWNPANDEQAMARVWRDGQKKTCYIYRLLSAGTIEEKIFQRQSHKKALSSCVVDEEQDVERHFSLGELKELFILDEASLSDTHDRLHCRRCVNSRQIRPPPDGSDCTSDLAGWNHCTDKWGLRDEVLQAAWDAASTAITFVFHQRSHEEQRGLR
* = called active by the depositor; x = no result shown. A selection: hits, their analogues and other compounds. The true share with any hit is near 2.6%.

SMILES	INS-1E GSIS act	E-sel inducer	RAD52 inh	Ecoli rRNA inh	AF4-AF9 inh	RAD54 branch
N#CC1=C(N)Oc2nc(-c3ccccc3)[nH]c2C1c1cccnc1 (stereo unspecified)	48*	x	x	x	x	-12
O=C(N/N=C/c1ccc(N2CCOCC2)cc1)c1ccccc1NS(=O)(=O)c1cccs1	-22	5	-33	-40*	-1	x
O=C(Nc1ccc(F)cc1)N[C@H]1CC[C@H](CC(=O)N2CCCCC2)O[C@H]1CO	13	0	18	1	-10	-7
CC(C)C#Cc1ccc2c(c1)O[C@H](CN(C)C(=O)c1cccc(F)c1)[C@@H](C)CN([C@@H](C)CO)S2(=O)=O	-11	3	4	2	-7	2
Cn1c(=O)c([N+](=O)[O-])c(NCc2ccccc2Cl)c2ccccc21	x	0	-7	-29*	2	x
CCOC(=O)C1CCCN(C(=O)c2cc(S(=O)(=O)N(C)C)ccc2N2CCCC2)C1 (stereo unspecified)	-2	428*	-11	-1	0	0
COc1ccc(N=Nc2cc(C)c(O)c(CN3CCCCC3)c2)cc1	-16	1	-5	-27*	54*	-5
CCN(CCO)Cc1csc2cc(C)ccc12	47*	1	-1	15	2	x
Cc1ccc(-n2c(O)c(C=Nc3ccccc3-c3n[nH]c(=S)[nH]c3=O)c3ccccc3c2=O)c(C)c1	0	x	-10	-44	0	x
CCOc1ccc(NC(=O)CNC(=O)c2ccc(OC)cc2)cc1	7	73*	-7	11	1	x
CCC(=O)N1N=C(c2ccccc2)CC1c1ccccc1 (stereo unspecified)	4	2	-5	-10	3	0
O=C(CN1c2ccccc2Sc2ccccc21)N/N=C/c1ccc([N+](=O)[O-])cc1	-9	0	0	-24*	4	9
CCN(C(=O)c1ccc(Cl)c([N+](=O)[O-])c1)c1ccccc1	38	x	-6	-1	3	x
O=C(O)/C=C\c1cccc(-n2nnnc2SCc2ccccc2F)c1	52*	0	-17	-11	-2	-7
O=C(/C=C/c1ccc([N+](=O)[O-])cc1)NCCc1ccccc1	2	0	-15	4	-1	x
CO[C@H]1CN(C)C(=O)c2cc(NC(C)=O)ccc2OC[C@@H](C)N(CCC(F)(F)F)C[C@H]1C	10	0	13	3	-15	0
C[C@@H]1CN([C@@H](C)CO)C(=O)c2cc(NC(=O)C3CC3)ccc2O[C@H]1CN(C)C(=O)Nc1ccc(F)cc1	6	0	8	5	0	6
COc1cc(/C=C2\SC(=O)N(c3cccc(Cl)c3)C2=O)cc([N+](=O)[O-])c1O	6	x	-15	-33*	11	x
O=[N+]([O-])c1ccc(N=Nc2ncc[nH]2)cc1	-5	30*	6	9	0	3
O=C(CSC1=NNC(c2ccccn2)S1)Nc1ccccc1 (stereo unspecified)	x	4	-9	-19*	-1	2
O=C(Nc1cc(F)ccc1F)N[C@@H]1CC[C@@H](CCn2cc(C3CCCC3)nn2)O[C@H]1CO	-6	0	6	-4	-2	x
CC(=O)Nc1ccc(NS(=O)(=O)c2cc(Cl)sc2Cl)cc1	1	1	-3	-2	-2	-6
O=C(c1cccc(F)c1)N1CCCCN2[C@@H](CO)[C@@H](c3ccc(-c4ccc(F)cc4)cc3)[C@@H]2C1	x	x	53*	x	8	3
COc1ccc(O)c(/C=N/NC(=O)c2c(C)nnn2-c2nonc2N)c1	-5	x	-18	2	-1	x
CCCC(=O)Nc1c(C(=O)OCC)oc2ccccc12	41*	3	-10	-7	1	3
COc1cccc(S(=O)(=O)Nc2ccc3c(c2)[C@H]2C[C@@H](CC(=O)O)O[C@H](CO)[C@H]2O3)c1	13	0	32	4	15	-15
C=CCNC(=O)[C@@H]1[C@H]2C(=O)O[C@H](c3ccccc3)[C@H](c3ccccc3)N2[C@H](c2ccc(OCCO)cc2)[C@@]12C(=O)Nc1ccc(C#CCCO)cc12	x	x	-6	x	2	x
Cc1nc(N2CCN(c3ccccc3)CC2)nc2c1C(=O)CC(C)C2 (stereo unspecified)	13	x	-31	-33*	x	-9
